Screens from PubChem.
A selection: hits, their analogues and other compounds. The true share with any hit is near 3.1%.
PAX8 reporter – lowers PAX8-driven luciferase in RMG-I cells | inhibition, % at 12.6 µM | 1.2% of 360,000 active | AID 652154 | RMG-I TPO-luciferase reporter, SteadyGlo, 24 h;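 active = mean replicate inhibition at least 60% with every replicate also reaching 60%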;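 also: luciferase light reporting Pax8 driven TPO promoter activity; plate controls were median of neutral control wells for no effect and mitoxantrone controls for full effect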
PGC1a acetyl inh – modulators of PGC1a acetylation | 0.17% of 350,000 active | AID 651687 | U2OS PGC1a acetylation, AlphaScreen anti-acetyl-lysine; with virally co-expressed GCN5 acetyltransferase | inhibition, % at 15.6 µM;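 active = every replicate shows inhibition of at least 40%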;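 also: 0% = neutral control wells and 100% = positive control wells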
HIV Env fusion – HIV envelope-mediated fusion inhibition; HeLa-JRFL Env/CEM21 cell fusion, luciferase; inhibition, % at 12.3 µM; 1.1% of 360,000 active;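 active = mean replicate inhibition score of at least 50 and every replicate individually at or above 50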;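 also: 0% = plate neutral controls and 100% = maraviroc near 300 nM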
EWS-Fli block – inhibitors of EWS/Fli oncoprotein transcriptional activity; AID 651661; 0.67% of 350,000 active; A673 NR0B1-luciferase reporter, viability-normalised; inhibition, % at 12.6 µM;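 active = mean inhibition of at least 50% after viability correction, with every replicate also passing that limit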;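 also: firefly luciferase signal divided by Alamar Blue viability fluorescence both relative to DMSO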
FGF22 binding – binders of recombinant human FGF22 by thermal shift; 1.5% of 340,000 active; AID 651658; SYPRO orange fluorescence; percent of sucrose octasulfate shift, DMSO zero; activity (Tm shift, normalised), % at 9.99 µM;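 active = mean Tm shift, scaled 0 neutral to 100 positive control, at about 1.3% or above, every replicate too, limit read from the data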
Target sequence (Q9HCT0 whole entry, looked up): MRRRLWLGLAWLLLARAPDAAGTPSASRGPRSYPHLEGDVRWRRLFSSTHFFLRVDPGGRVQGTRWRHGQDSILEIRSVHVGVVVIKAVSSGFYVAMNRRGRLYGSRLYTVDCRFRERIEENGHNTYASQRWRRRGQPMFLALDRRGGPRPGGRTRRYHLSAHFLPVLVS
FN deposit inh – fibronectin deposition inhibition; AH1F fibroblasts, Alexa488-fibronectin deposition fluorescence, overnight; inhibition, % at 12.6 µM; 0.086% of 350,000 active; AID 743247;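 active = mean inhibition across replicates of 30% or more, regardless of how many single replicates reach that level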;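 also: positive control wells lacked labelled fibronectin entirely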
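Assay system: AH1F fibroblasts assembling fluorescent fibronectin matrix; Amount: 10000 AH1F cells per well; Buffer or medium: DMEM, 2% serum; Probe or stimulus: Alexa488-fibronectin, 24 nM final in well; Doses: single compound dose, delivered by pin transfer; Incubation: 1 h adhesion, overnight exposure; Measured by: fluorescence 485/525 nm; Read-out: fibronectin deposition inhibition.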
The depositor's hits bear a star; [ ] = dose if it differs, or a comment.

For C#CCN(C[C@@H]1[C@@H](OC(=O)Nc2cccs2)[C@@H](OC(=O)Nc2cccs2)Cn2c(=O)ccc(=O)n21)S(=O)(=O)c1ccc(C)cc1 the results were PAX8 reporter 113*, PGC1a acetyl inh inconclusive, EWS-Fli block inconclusive, FGF22 binding 0 and FN deposit inh -1.
`COCC(=O)N(C)C[C@H]1Oc2cc(-c3ccc(OC)cc3)ccc2S(=O)(=O)N([C@@H](C)CO)C[C@H]1C` gave PGC1a acetyl inh -5, HIV Env fusion -4[16.7 µM], EWS-Fli block -16 and FGF22 binding 0.
`CC(C)C[C@H]1CN([C@@H](Cc2ccc(O)cc2)CN2CCC[C@@H]2CN2C(=S)NC[C@@H]2Cc2ccccc2)C(=S)N1CC1CCCCCC1` gave PAX8 reporter 28, PGC1a acetyl inh -15, HIV Env fusion 14, EWS-Fli block 1, FGF22 binding 0 and FN deposit inh -4.
`CCc1ccc(C2CC3C(CN2S(=O)(=O)c2ccc(C)cc2)[C@@H](O)C[C@@H](c2ccc(CC)cc2)N3S(=O)(=O)c2ccc(C)cc2)cc1` (stereo partly specified) gave PAX8 reporter 26, HIV Env fusion 61*, EWS-Fli block 8, FGF22 binding 0 and FN deposit inh 17.
For CCOc1ncccc1C(=O)OCC(=O)NCc1cccs1 the results were PAX8 reporter 15, PGC1a acetyl inh 3, EWS-Fli block 0, FGF22 binding 0 and FN deposit inh -1.
Cc1noc(C)c1S(=O)(=O)N(CC(=O)Nc1ccc2c(c1)OCO2)c1ccc(C(C)C)cc1 was read as PAX8 reporter -11, PGC1a acetyl inh -11, HIV Env fusion -1, EWS-Fli block -2, FGF22 binding 0 and FN deposit inh -8.
C[C@@H]1CN([C@@H](C)CO)S(=O)(=O)c2ccc(C#Cc3ccc(F)cc3)cc2O[C@H]1CN(C)C(=O)NC1CCCCC1 was read as PAX8 reporter 99*, PGC1a acetyl inh -6, HIV Env fusion 9[16.7 µM], EWS-Fli block -4, FGF22 binding 0 and FN deposit inh 4.
Screening CC1=C(C(=O)Nc2ccccn2)C(c2cn(C)nc2C)C2=C(CCCC2=O)N1 (stereo unspecified) returned PAX8 reporter 14, HIV Env fusion -2, EWS-Fli block -4, FGF22 binding 0 and FN deposit inh -8.
CCOC(=O)N1CCN(C(=O)C2CCN(C(=O)c3ccccc3C)CC2)CC1 was read as PAX8 reporter 51, PGC1a acetyl inh -25, EWS-Fli block 25 and FGF22 binding 1.4*.
`CCCNC(=O)C[C@H]1CC[C@@H]2[C@H](COc3ccc(NC(=O)C4CCOCC4)cc3C(=O)N2C)O1` gave PAX8 reporter -2, PGC1a acetyl inh 7, HIV Env fusion -6[16.7 µM], EWS-Fli block 1, FGF22 binding 0 and FN deposit inh -1.
Oc1ccc(C[C@@H](CN2CCC[C@@H]2CN2C(=S)NC[C@@H]2Cc2ccccc2)N2C[C@H](Cc3ccccc3)N(CCc3ccccc3)C2=S)cc1 was read as PAX8 reporter 20, PGC1a acetyl inh -7, HIV Env fusion 21, EWS-Fli block 16, FGF22 binding 0 and FN deposit inh -2.
Clc1ccc(-c2cc(C3CCNCC3)[nH]n2)cc1 was read as PAX8 reporter 16, PGC1a acetyl inh -21, HIV Env fusion 2, EWS-Fli block 1, FGF22 binding 43* and FN deposit inh -6.
Screening CCOC(=O)c1sc(NC(=O)C2CCC2)cc1C returned PAX8 reporter -141, PGC1a acetyl inh 2, HIV Env fusion -46, EWS-Fli block -84, FGF22 binding 43* and FN deposit inh 11.
CC1=CC(C)(C)N(S(=O)(=O)c2ccc(C)cc2)c2cc(C)ccc21 was read as PGC1a acetyl inh -40.
For CC(NC(=O)Cc1cccs1)C(c1cccs1)N1CCN(c2ccccc2F)CC1 (stereo unspecified) the results were PGC1a acetyl inh -30, HIV Env fusion 62* and FN deposit inh -2.
Screening C[C@H]1CN([C@@H](C)CO)C(=O)Cc2cc(NS(=O)(=O)c3cccs3)ccc2O[C@H]1CN(C)S(=O)(=O)c1ccc(Cl)cc1 returned PGC1a acetyl inh -9, EWS-Fli block 1 and FGF22 binding -1.
For CCOC(=O)C1CCCN(C(=O)c2ccc3c(c2)OCO3)C1 (stereo unspecified) the results were PAX8 reporter -10, PGC1a acetyl inh -4, HIV Env fusion -26 and FN deposit inh 1.
For Cc1ccc(S(=O)(=O)N(C)C[C@@H]2OCCCC[C@H](C)Oc3ccc(NS(=O)(=O)c4ccc(F)cc4)cc3C(=O)N([C@@H](C)CO)C[C@@H]2C)cc1 the results were PAX8 reporter 58, PGC1a acetyl inh -9, HIV Env fusion 9[16.7 µM], EWS-Fli block -2, FGF22 binding 0 and FN deposit inh -1.
CC(=O)c1cc(-c2ccccc2)n(CCC(=O)NC2CCCC2)c1C was read as PAX8 reporter 11, HIV Env fusion -2, EWS-Fli block 8, FGF22 binding 44* and FN deposit inh -1.
Screening COc1cc(CNC(C)c2ccccc2)cc(Cl)c1OCC(=O)Nc1ccccc1 (stereo unspecified) returned PAX8 reporter -16, PGC1a acetyl inh -41, HIV Env fusion 71*, EWS-Fli block 14, FGF22 binding 0 and FN deposit inh 26.
For CCOC(=O)CS(=O)(=O)c1nc(-c2ccc(F)cc2)cc(C(F)(F)F)n1 the results were PGC1a acetyl inh 27.
For CCOC(=O)CSc1cc(C)nc2ccc(OC)cc12 the results were PAX8 reporter -100, PGC1a acetyl inh -17, HIV Env fusion 1, EWS-Fli block 4, FGF22 binding 43* and FN deposit inh 2.
For CC(C)NC(=O)Nc1ccc2c(c1)C(=O)N([C@@H](C)CO)C[C@@H](C)[C@@H](CN(C)Cc1ccc(C(F)(F)F)cc1)O2 the results were PAX8 reporter 5, PGC1a acetyl inh -3, EWS-Fli block -4 and FGF22 binding 0.
For Cc1noc2ncnc(Oc3ccc(Cl)cc3Cl)c12 the results were PAX8 reporter -2, HIV Env fusion -18, EWS-Fli block 13, FGF22 binding 44* and FN deposit inh -11.
O=C1C(=O)N(CC(=O)N2CCCC2)c2ccccc21 was read as PAX8 reporter -1, HIV Env fusion 18, EWS-Fli block 20, FGF22 binding 43* and FN deposit inh -5.
Screening CC(=O)OC1CCC2(C)C3CCC4(C)C(C(C)=O)CCC4C3CC3OC32C1 (stereo unspecified) returned PAX8 reporter -7, PGC1a acetyl inh -6, HIV Env fusion -317, EWS-Fli block 1, FGF22 binding 43* and FN deposit inh -9.
